High-throughput results from PubChem BioAssay.
Hits are enriched below; roughly 3.5% of the tested compounds scored in any of these assays.
Env fusion inh = inhibitors of HIV-1 Env-driven cell-cell fusion, primary screen, HeLa-JRFL effector, CEM21 target cells, luciferase. inhibition, % at 12.3 µM. 360,000 tested, 1.1% active. AID 651610, 2012;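 active = mean replicate inhibition score of at least 50 and every replicate individually at or above 50; inconclusive = only one of the two criteria met; inactive = mean below 50 and not all replicates reaching 50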;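 also: 0% = plate neutral controls and 100% = maraviroc near 300 nM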
ERAP1 inh = human ERAP1 aminopeptidase inhibitors, primary screen, biochemical, single point, plate reader; 340,000 tested, 0.15% active; Endoplasmic reticulum aminopeptidase 1 (Homo sapiens), Q9NZ08; inhibition, % at 10.7 µM; recombinant ERAP1, Leu-AMC fluorescence, 60 min;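 active = mean replicate inhibition of at least 30%, or all replicates individually reaching that 30% level; inactive = mean below 30% and not every replicate reaching it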;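 also: 0% = neutral control wells and 100% = L-leucinethiol positive control wells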
Target sequence (Q9NZ08 whole entry, looked up): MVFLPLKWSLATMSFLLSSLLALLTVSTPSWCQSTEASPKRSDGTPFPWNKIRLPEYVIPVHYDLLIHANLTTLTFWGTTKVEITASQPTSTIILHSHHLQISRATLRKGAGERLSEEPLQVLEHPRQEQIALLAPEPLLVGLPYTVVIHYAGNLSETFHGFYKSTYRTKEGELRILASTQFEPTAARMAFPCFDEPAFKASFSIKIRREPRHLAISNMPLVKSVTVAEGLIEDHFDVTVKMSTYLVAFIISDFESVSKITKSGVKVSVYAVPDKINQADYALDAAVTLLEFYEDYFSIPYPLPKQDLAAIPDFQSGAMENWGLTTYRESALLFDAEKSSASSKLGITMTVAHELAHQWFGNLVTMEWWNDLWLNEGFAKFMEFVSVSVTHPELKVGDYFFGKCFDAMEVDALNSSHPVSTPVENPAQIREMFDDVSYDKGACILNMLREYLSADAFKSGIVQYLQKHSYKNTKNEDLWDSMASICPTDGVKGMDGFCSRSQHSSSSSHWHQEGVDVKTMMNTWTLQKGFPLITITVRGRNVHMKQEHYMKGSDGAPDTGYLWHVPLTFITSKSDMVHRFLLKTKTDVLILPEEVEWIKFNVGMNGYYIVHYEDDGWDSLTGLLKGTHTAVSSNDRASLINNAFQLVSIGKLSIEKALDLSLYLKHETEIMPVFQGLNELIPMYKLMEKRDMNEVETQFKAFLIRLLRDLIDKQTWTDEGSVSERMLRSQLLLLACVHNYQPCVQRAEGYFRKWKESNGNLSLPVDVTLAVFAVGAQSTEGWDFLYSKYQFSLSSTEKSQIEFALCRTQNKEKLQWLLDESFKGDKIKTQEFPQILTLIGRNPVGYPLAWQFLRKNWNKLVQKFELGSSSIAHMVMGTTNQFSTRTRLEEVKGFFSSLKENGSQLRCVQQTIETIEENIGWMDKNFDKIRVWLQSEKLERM
Cneo AK release = Cryptococcus neoformans cell lysis inducers, primary screen, AK release luminescence, single concentration; lysis activity, % at 15 µM; 360,000 tested, 0.2% active; C. neoformans lysis, adenylate kinase release luminescence, 4 h; normalised: neutral wells 0, clomiphene wells 100;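 active = mean lysis activity across replicates of at least 80%, whatever share of replicates individually reach that level; inactive = mean lysis activity below 80%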
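Material – log-phase Cryptococcus neoformans yeast cells · Input – 5 × 10^6 yeast cells/mL · Medium – fresh YPD growth medium · Doses – single compound concentration per well · Timing – static 4 h at 37 °C with compound, 1 h detection · Detection – adenylate kinase release luminescence · Read-out – signal increase indicating cell lysis · Control set – Clomiphene as positive lysis control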
esBAF inh = Bmi1 luciferase reporter increase in mESCs, primary screen, esBAF inhibitor project, mouse ES cells, Bmi1 luciferase knock-in, single point; 24 h; 100% = twice the neutral-well signal; reporter increase, % at 12.5 µM; 350,000 tested, 2% active; in the data active = activation above about 40%; inconclusive = no clear call, values can overlap the other calls;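 also: 0% = median of the plate's neutral control wells and 100% = double that signal; a rise in the Bmi1 reporter signal indicates esBAF inhibition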
MITF act = activators of MITF-driven TRPM1 promoter reporter, primary screen, cell-based, SK-MEL-5, luciferase, single point; SK-MEL-5 TRPM1-promoter luciferase, 24 h; % of positive control, neutral wells = 0; activation, % at 12.5 µM; 300,000 tested, 0.75% active; AID 588334, 2011;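 active = mean activation of at least 80% with every replicate also reaching 80%; inconclusive = mean reaches 80% but some replicate falls short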;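 also: 0% = neutral control wells and 100% = parthenolide positive control wells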
Wnt act = Wnt/beta-catenin pathway activators, primary screen, cell-based, plate reader, single point; Wnt/beta-catenin reporter cell assay, activator; activation, % at 9.35 µM; 300,000 tested, 1.2% active; in the data active = activation above about 30%, passing the limit was not always enough; inconclusive = no clear call, values can overlap the other calls;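 also: 0% = neutral control wells and 100% = positive control wells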
* = called active by the depositor; ? = inconclusive; nt = no result shown; [ ] = remark or other dose.

SMILES | Env fusion inh | ERAP1 inh | Cneo AK release | esBAF inh | MITF act | Wnt act
CC(NC(=O)CCn1ccc2cc(S(=O)(=O)N3CCCC3)ccc21)c1ccccc1 (stereo unspecified) | 56.6* | 3.1 | -1.7 | -3.5 | 2.9 | -1.1
CC[N+](CC)(CC)CC(=O)Nc1ccc(SC(F)F)cc1 | 3.3 | 12.7 | -4.3 | -2.0 | -6.8 | -0.6
C[C@H](CO)N1C[C@H](C)[C@H](CN(C)C(=O)c2ccccc2)OCc2ccccc2-c2c(n(C)c3ccccc23)C1=O | 57.5* | nt | 0.4 | 1.8 | nt | -4.5
Cc1ccc(S(=O)(=O)NC2c3cccc4cccc(c34)C2Sc2nc(C)cc(C)n2)cc1 (stereo unspecified) | 98.0* | nt | -1.8 | nt | -10.5 | 0.0
Cc1noc(C)c1NC(=O)N(C)C[C@H]1OCCCC[C@@H](C)Oc2ccc(NC(=O)c3ccccc3)cc2C(=O)N([C@@H](C)CO)C[C@@H]1C | -27.4[16.7 µM] | 1.3 | 17.8 | 0.2 | nt | nt
COCC(=O)N1[C@H](CO)[C@@H](c2ccc(-c3cccc(OC)c3)cc2)C12CN(C(C)=O)C2 | nt | -1.6 | nt | nt | nt | nt
Clc1ccc2oc(-c3ccccn3)nc2c1 | -265.8 | nt | 3.6 | nt | 19.3 | nt
O=C(CNC(=S)NC(=O)C1CCCCC1)c1ccccc1 | -55.6 | -0.4 | -0.5 | 20.9 | 87.0* | -0.3
O=C(Nc1ccc2c(c1)OCCO2)c1cccc(C(=O)Nc2ccc3c(c2)OCCO3)c1 | 9.7 | 0.0 | -1.7 | 25.0 | 40.8 | 19.0
CCC(=O)N(C)C[C@@H]1Oc2ncc(C#Cc3ccncc3)cc2C(=O)N([C@@H](C)CO)C[C@H]1C | 9.4[16.7 µM] | 0.0 | -1.7 | 1.7 | nt | nt
COc1ccc(NC(=O)Nc2ccc(F)cc2F)cc1 | -31.8 | -0.5 | nt | ? | 92.3* | nt
Cc1ccc(C)c(OCc2nnc(N)s2)c1 | nt | nt | nt | nt | -10.9 | nt
CCN(CC)c1ccc2nc3ccccc3[n+](CC)c2c1 | nt | nt | -1.6 | -66.4 | nt | nt
CC=Cc1ccc2n(c1=O)C[C@H]1[C@H](CO)[C@@H](C(=O)N[C@H](C)c3ccccc3)N(C(=O)c3cnccn3)[C@@H]21 (mixture of isomers) | -9.8[16.7 µM] | 1.3 | -1.8 | -0.5 | nt | nt
CNC[C@H]1Oc2c(NC(=O)NC(C)C)cccc2C(=O)N([C@@H](C)CO)C[C@H]1C | 2.7[16.7 µM] | -3.0 | -2.1 | 3.4 | nt | nt
C/C(NC(=O)c1ccccc1)=C1/C(=O)CC2C1C2(C)C (stereo unspecified) | nt | nt | -4.4 | 52.0* | ? | 0.0
C=CCOc1ccc(/C(O)=C2/C(=O)C(=O)N(CCCn3ccnc3)C2c2ccco2)cc1 (stereo unspecified) | -32.8 | -0.5 | 1.3 | 6.3 | -9.4 | -1.9
COc1ccc(NC(=O)CCCn2c(=O)oc3ccccc32)cc1Cl | -17.3 | -3.2 | nt | nt | 153.6* | 16.9
CCOC(=O)c1c(NC(=O)C2CCCN2S(=O)(=O)c2cccc3nsnc23)sc(C)c1C (stereo unspecified) | 63.6* | -1.8 | 6.9 | 2.0 | -1.5 | -2.2
C[N+](C)(C)CCCNC(=O)c1ccc(/C=N/O)nc1 | 0.6 | 108.7* | nt | nt | -3.8 | -2.0
CN1c2ccccc2N(C)C1c1ccc2c(c1)OCO2 | 62.8* | nt | 0.1 | 3.8 | nt | nt
COc1ccc(CCNC(=O)N2c3ccccc3Sc3ccccc32)cc1 | 74.6* | nt | 3.8 | -8.0 | -14.3 | 3.7
Cc1cc2c3c(c1)C1(SCC(=O)N1c1ccc(F)cc1)C(=O)N3C(C)(C)CC2C (stereo unspecified) | 69.5* | nt | 0.3 | -11.3 | 4.4 | nt
N#Cc1cccc(C#N)c1N1CCC(C#N)CC1 | -0.8 | 2.6 | nt | nt | 3.1 | -0.9
COCC#Cc1ccc([C@@H]2[C@H](CO)N3C(=O)CN(C(=O)C4CCCC4)C[C@@H]23)cc1 | nt | -2.6 | nt | nt | nt | nt
SMILES | Env fusion inh | ERAP1 inh | Cneo AK release | esBAF inh | MITF act | Wnt act
Cc1ccccc1CCN(C(=O)c1csnn1)C(C(=O)NC1CCCC1)c1ccncc1 (stereo unspecified) | 79.3* | 3.4 | -2.6 | 1.4 | -7.1 | 0.0
C#CC1(O)CCC2C3CCC4=C(CCC(=O)C4)C3CCC21C (stereo unspecified) | 62.2* | -3.7 | 0.4 | -6.5 | -5.5 | -1.7
O=C(Nc1cccnc1)c1cn(-c2ccccc2)nc1-c1cccs1 | -121.0 | nt | nt | 57.6* | 58.9 | 29.0
C[C@@H]1CN([C@H](C)CO)C(=O)c2cccc(NS(=O)(=O)c3ccc(F)cc3)c2O[C@H]1CN(C)Cc1ccc(Cl)c(Cl)c1 | nt | -1.5 | 3.9 | -1.5 | nt | nt
Cn1nc(Cc2cccc3ccccc23)c(C#N)c1N | -12.3 | -0.9 | -0.8 | 2.9 | -4.3 | 1.3
O=C(CCS(=O)(=O)c1ccccc1Cl)NC1CCCCCC1 | nt | -0.7 | -2.1 | 49.0* | 51.5 | 20.6
O=C(CCn1c(=O)oc2ccccc21)N1CCc2ccccc21 | -40.0 | nt | -4.3 | 41.4* | 47.3 | -3.8
CCS(=O)(=O)N1Cc2ccccc2CC1C(=O)NCc1cccc(OC)c1 (stereo unspecified) | -0.1 | -2.0 | 0.5 | nt | 91.3* | -1.7
CN(C)CC(=O)N[C@H]1CC[C@H](CCNC(=O)Nc2ccc(C(F)(F)F)cc2)O[C@H]1CO | 4.8[16.7 µM] | -3.8 | -6.2 | 2.0 | nt | nt
O=C(NCCc1ccccn1)c1ccc(OC2CCN(CCc3ccccc3)CC2)cc1 | -7.0 | -4.9 | -0.9 | 8.2 | 80.5* | ?
C[C@H]1CN([C@@H](C)CO)C(=O)c2cccc(NC(=O)c3cnccn3)c2O[C@@H]1CN(C)C(=O)Nc1ccc(C(F)(F)F)cc1 | nt | 0.0 | -2.6 | -1.7 | nt | nt
COc1cccc2cc(-c3ccccc3)c(=O)oc12 | -42.6 | -2.4 | -11.0 | 31.6* | 62.1 | 34.8*
Nn1c(SCc2ccccc2)nc2ccccc21 | -59.2 | -2.9 | -2.2 | 54.2* | ? | 27.8
CCn1c(-c2ccc(N)cc2)nc2ccccc21 | -7.8 | nt | -2.3 | 22.0 | 30.2 | 11.9
N#C/C(=N\Nc1ccc(F)cc1)C(=N)N1CCCCCC1 | -81.9 | -2.4 | -3.4 | 31.2 | 75.1 | -3.1
CN(C)CC(=O)N1[C@@H]2c3ccc(-c4ccccc4)c(=O)n3C[C@@H]2[C@@H](CO)[C@@H]1C(=O)NC1CCC1 | 1.5[16.7 µM] | 2.2 | -2.3 | -4.5 | nt | nt
O=C1c2ccccc2C(=O)N1CCOc1cccc(Br)c1 | nt | 0.3 | -2.5 | 41.4* | 18.6 | 13.7
Cc1ccc(Nc2nnc(SCC(=O)NCC3CCCO3)s2)cc1C (stereo unspecified) | -54.7 | 0.5 | -1.0 | 46.9* | 37.7 | 9.2
COc1cc(OC)c2c(-c3ccccc3)cc(C3CCCCC3)nc2c1 | 2.5 | -0.2 | 0.4 | -10.3 | 7.4 | 2.3
Clc1ccc(OCc2cn3cccnc3n2)c2ncccc12 | nt | nt | -0.9 | 57.4* | 34.9 | nt
Oc1ccccc1-c1nnc(COc2ccc(Cl)cc2Cl)o1 | -67.6 | -0.7 | -2.0 | 12.1 | 96.0* | ?
